According to ChEMBL document CHEMBL1782031, “Urea/thiourea derivatives of quinazolinone-lysine conjugates: synthesis and structure-activity relationships of a new series of antimicrobials” (2011):

Key:
Assay type in all cases: functional
Conditions in all cases: read-out: DIZ
Escherichia coli = assay: Antibacterial activity against Escherichia coli at 10 ug/disc after 24 hrs by disc diffusion method
Method in brief: (§1)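 Disc diffusion assay. Discs were held at 4 °C for 2 h so the compounds could diffuse, then incubated at 28 °C. Inhibition zone diameters were measured in mm after 24 h. Each compound was tested in triplicate.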

Bacillus subtilis = assay: Antibacterial activity against Bacillus subtilis at 10 ug/disc after 24 hrs by disc diffusion method; method in brief: as §1
Pseudomonas fluorescens = assay: Antibacterial activity against Pseudomonas fluorescens at 10 ug/disc after 24 hrs by disc diffusion method; method in brief: as §1
Xanthomonas oryzae = assay: Antibacterial activity against Xanthomonas oryzae at 10 ug/disc after 24 hrs by disc diffusion method
[1] = Antibacterial activity against Xanthomonas campestris pvs. at 10 ug/disc after 24 hrs by disc diffusion method; method in brief: as §1

| SMILES | zone of inhibition at 10 µg/disc (Escherichia coli) | zone of inhibition at 10 µg/disc (Bacillus subtilis) | zone of inhibition at 10 µg/disc (Pseudomonas fluorescens) | zone of inhibition at 10 µg/disc (Xanthomonas oryzae) | zone of inhibition at 10 µg/disc [1] |
| --- | --- | --- | --- | --- | --- |
| NCCCC[C@H](NC(=O)CCc1nc2ccccc2c(=O)[nH]1)C(=O)O | 9 mm | 8 mm | 10 mm | 9 mm | 10 mm |
| COC(=O)[C@H](CCCCNC(C)=O)NC(=O)CCCc1nc2ccccc2c(=O)[nH]1 | 9 mm | 8 mm | 7 mm | 8 mm | 6 mm |
| COC(=O)[C@H](CCCCNC(=S)Nc1ccccc1C)NC(=O)CCCc1nc2ccccc2c(=O)[nH]1 | 23 mm | 22 mm | 23 mm | 24 mm | 25 mm |
| COC(=O)[C@H](CCCCN)NC(=O)CCc1nc2ccccc2c(=O)[nH]1 | 8 mm | 6 mm | 10 mm | 10 mm | 9 mm |
| COC(=O)[C@H](CCCCNC(=O)Nc1ccc(OC)cc1)NC(=O)CCc1nc2ccccc2c(=O)[nH]1 | 23 mm | 22 mm | 25 mm | 28 mm | 26 mm |
| COC(=O)[C@H](CCCCN)NC(=O)CCCc1nc2ccccc2c(=O)[nH]1 | 9 mm | 10 mm | 10 mm | 12 mm | 12 mm |
| O=C(CCc1nc2ccccc2c(=O)[nH]1)N[C@@H](CCCCNC(=O)Nc1ccc(Cl)cc1)C(=O)O | 30 mm | 28 mm | 32 mm | 30 mm | 30 mm |
| COC(=O)[C@H](CCCCNS(C)(=O)=O)NC(=O)CCCc1nc2ccccc2c(=O)[nH]1 | 9 mm | 11 mm | 11 mm | 11 mm | 12 mm |
| COC(=O)[C@H](CCCCNC(=O)Nc1cccc(F)c1)NC(=O)CCCc1nc2ccccc2c(=O)[nH]1 | 35 mm | 36 mm | 34 mm | 35 mm | 36 mm |
| COC(=O)[C@H](CCCCNC(C)=O)NC(=O)CCc1nc2ccccc2c(=O)[nH]1 | 10 mm | 9 mm | 12 mm | 12 mm | 11 mm |
| COC(=O)[C@H](CCCCNC(=O)Nc1cccc(F)c1)NC(=O)CCc1nc2ccccc2c(=O)[nH]1 | 36 mm | 35 mm | 36 mm | 36 mm | 37 mm |
| COC(=O)[C@H](CCCCNC(=S)Nc1ccc(F)cc1C)NC(=O)CCCc1nc2ccccc2c(=O)[nH]1 | 33 mm | 32 mm | 33 mm | 32 mm | 30 mm |
| CC(=O)NCCCC[C@H](NC(=O)CCc1nc2ccccc2c(=O)[nH]1)C(=O)O | 10 mm | 11 mm | 13 mm | 14 mm | 12 mm |
| CN[C@@H]1[C@H](O[C@H]2[C@H](O[C@H]3[C@H](O)[C@@H](O)[C@H](N=C(N)N)[C@@H](O)[C@@H]3N=C(N)N)O[C@@H](C)[C@]2(O)C=O)O[C@@H](CO)[C@H](O)[C@H]1O [STREPTOMYCIN] | 21 mm | 17 mm | 23 mm |  |  |
| COC(=O)[C@H](CCCCNC(=O)Nc1ccc(Cl)cc1)NC(=O)CCc1nc2ccccc2c(=O)[nH]1 | 28 mm | 24 mm | 29 mm | 29 mm | 28 mm |
| COC(=O)[C@H](CCCCNC(=S)Nc1cccc(F)c1)NC(=O)CCc1nc2ccccc2c(=O)[nH]1 | 38 mm | 36 mm | 36 mm | 35 mm | 38 mm |
| CS(=O)(=O)NCCCC[C@H](NC(=O)CCCc1nc2ccccc2c(=O)[nH]1)C(=O)O | 11 mm | 12 mm | 12 mm | 10 mm | 11 mm |
| Cc1ccccc1NC(=S)NCCCC[C@H](NC(=O)CCCc1nc2ccccc2c(=O)[nH]1)C(=O)O | 24 mm | 23 mm | 25 mm | 25 mm | 26 mm |
| Cc1cc(F)ccc1NC(=S)NCCCC[C@H](NC(=O)CCCc1nc2ccccc2c(=O)[nH]1)C(=O)O | 34 mm | 33 mm | 34 mm | 33 mm | 32 mm |
| CN(C)[C@@H]1C(O)=C(C(N)=O)C(=O)[C@@]2(O)C(O)=C3C(=O)c4c(O)cccc4[C@@](C)(O)[C@H]3C[C@@H]12 [TETRACYCLINE] |  |  |  | 18 mm | 19 mm |
| O=C(CCCc1nc2ccccc2c(=O)[nH]1)N[C@@H](CCCCNC(=O)Nc1ccc(Cl)cc1)C(=O)O | 28 mm | 29 mm | 30 mm | 29 mm | 28 mm |
| CC(C)(C)OC(=O)NCCCC[C@H](NC(=O)CCCc1nc2ccccc2c(=O)[nH]1)C(=O)O | 10 mm | 9 mm | 11 mm | 11 mm | 12 mm |
| O=C(CCc1nc2ccccc2c(=O)[nH]1)N[C@@H](CCCCNC(=S)Nc1cccc(F)c1)C(=O)O | 38 mm | 36 mm | 34 mm | 36 mm | 36 mm |
| CS(=O)(=O)NCCCC[C@H](NC(=O)CCc1nc2ccccc2c(=O)[nH]1)C(=O)O | 9 mm | 9 mm | 12 mm | 10 mm | 10 mm |
| COC(=O)[C@H](CCCCNC(=S)Nc1cccc(F)c1)NC(=O)CCCc1nc2ccccc2c(=O)[nH]1 | 35 mm | 34 mm | 33 mm | 36 mm | 34 mm |
| CC(=O)NCCCC[C@H](NC(=O)CCCc1nc2ccccc2c(=O)[nH]1)C(=O)O | 11 mm | 10 mm | 10 mm | 12 mm | 14 mm |
| COc1ccc(NC(=O)NCCCC[C@H](NC(=O)CCc2nc3ccccc3c(=O)[nH]2)C(=O)O)cc1 | 25 mm | 24 mm | 27 mm | 28 mm | 28 mm |
